Experimental data from ChEMBL document CHEMBL4396869, “Design and Synthesis of Selective Phosphodiesterase 4D (PDE4D) Allosteric Inhibitors for the Treatment of Fragile X Syndrome and Other Brain Disorders” (J Med Chem, 2019).
Values after ≈ are worked out from the molar mass of the structure shown. Active and inactive are the calls of the source. The calls are words filed in the database; no cut-off is given here.

Key:
Mus musculus [1] = assay: Induction of emesis in ICR mouse assessed as reduction in ketamine/xylazine-induced duration of anesthesia at 0.1 mg/kg, ip pretreated for 15 mins followed by ketamine/xylazine addition; format: organism-based; details: in vivo
Outline: (§1)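 Male ICR mice, 25–30 g. Test agents given by oral gavage in 5% DMSO, 5% Solutol in PBS, or rolipram IP; ketamine (80 mg/kg) plus xylazine (10 mg/kg) IP given 30 min after PO or 15 min after IP dosing. Endpoint: time from loss to return of righting reflex.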

Mus musculus [2] = assay: Memory enhancement effect in ICR mouse assessed as improvement in novel object discrimination at 0.1 mg/kg, ip […] measured for 5 mins by open field test; format: functional, organism-based
Outline: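 Male ICR mice (25–30 g) in open field box; habituation 10 min day 1, training with two identical objects 5 min day 2, test with familiar and novel object 5 min day 3 (24 h delay). Exploration times recorded; discrimination index d2 = (b − a)/(a + b). Oral dosing in 5% DMSO, 5% Solutol in PBS; rolipram given parenterally.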

[3] = (§2) Inhibition of recombinant human His6-tagged PDE4D7 UCR1 S129D mutant expressed in baculovirus infected Sf9 insect cells using cAMP as substrate preincubated for 5 to 10 mins followed by substrate addition and measured for 10 mins by yeast myokinase/pyruvate kinase/lactate dehydrogenase-coupled fluorescence assay
[4] = as §2, with “human wild-type” for “human”, “domain (S129 residues)” for “S129D mutant”
[5] = biological target: 3',5'-cyclic-AMP phosphodiesterase 4B (Homo sapiens, UniProt Q07343, S133D); assay: as §2, with “PDE4B1” for “PDE4D7”, “S133D” for “S129D”
Chain of 3',5'-cyclic-AMP phosphodiesterase 4B (Q07343 whole entry S133D): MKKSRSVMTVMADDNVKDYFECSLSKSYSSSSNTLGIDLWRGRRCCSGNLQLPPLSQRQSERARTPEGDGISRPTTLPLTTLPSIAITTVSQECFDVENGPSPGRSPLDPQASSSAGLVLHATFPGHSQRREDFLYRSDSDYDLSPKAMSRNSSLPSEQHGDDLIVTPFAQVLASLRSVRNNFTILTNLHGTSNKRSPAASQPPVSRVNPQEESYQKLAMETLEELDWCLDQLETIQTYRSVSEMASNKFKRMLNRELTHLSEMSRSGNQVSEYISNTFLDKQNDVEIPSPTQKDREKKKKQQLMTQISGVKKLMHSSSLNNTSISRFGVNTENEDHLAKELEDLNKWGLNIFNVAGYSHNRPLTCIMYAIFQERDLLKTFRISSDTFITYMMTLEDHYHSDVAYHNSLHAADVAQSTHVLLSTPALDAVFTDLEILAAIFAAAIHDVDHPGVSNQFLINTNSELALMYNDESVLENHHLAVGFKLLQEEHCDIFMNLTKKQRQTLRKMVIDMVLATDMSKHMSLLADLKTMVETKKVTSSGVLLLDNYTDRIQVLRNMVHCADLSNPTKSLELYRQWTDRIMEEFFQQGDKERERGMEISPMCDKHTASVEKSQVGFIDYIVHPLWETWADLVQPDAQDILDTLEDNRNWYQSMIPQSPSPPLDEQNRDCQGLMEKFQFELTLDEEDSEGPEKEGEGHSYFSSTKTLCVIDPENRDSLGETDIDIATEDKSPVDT

[6] = Protein binding in mouse plasma; format: ADME, cell-free; details: read-out: PPB
Mus musculus [7] = assay: Memory enhancement effect in ICR mouse assessed as improvement in novel object discrimination at 1 to 3 mg/kg, po administered via gavage measured for 5 mins by open field test; format: functional, organism-based
Outline: (§3)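 Male ICR mice (25–30 g), dosed by oral gavage in 5% DMSO, 5% Solutol in PBS. Three phases in an open field box: 10 min habituation on day 1, 5 min training with identical objects on day 2, 5 min test with familiar and novel objects on day 3 (24 h delay). Exploration times recorded; discrimination index d2 = (b − a)/(a + b).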

[8] = Permeability across basal to apical side in MDCK-MDR1 cells; format: ADME, cell-based, Canis lupus familiaris; details: dog
Outline: (§4)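 Cellular permeability in MDCK-MDR1 cells, apical-to-basal and basal-to-apical, run by a contract lab using standard protocols. Efflux ratio taken as B-A/A-B.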

[9] = Stability in mouse liver microsomes assessed as parent compound remaining at 1 uM measured after 30 mins by LC-MS/MS analysis; format: ADME, Microsome; details: read-out: Stability
Outline: (§5)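 Liver microsome stability run by a contract lab using standard protocols. Parent compound remaining measured after 30 min incubation.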

[10] = Half life in po dosed mouse brain; format: ADME, organism-based; details: in vivo
[11] = Stability in monkey liver microsomes assessed as parent compound remaining at 1 uM measured after 30 mins by LC-MS/MS analysis; format: ADME, Macaca mulatta, Microsome; details: rhesus monkey, read-out: Stability; outline: as §5
[12] = Protein binding in rat plasma; format: ADME, cell-free; details: read-out: PPB
[13] = Stability in dog liver microsomes assessed as parent compound remaining at 1 uM measured after 30 mins by LC-MS/MS analysis; format: ADME, Canis lupus familiaris, Microsome; details: read-out: Stability; outline: as §5
Cytochrome P450 2C19 = Cytochrome P450 2C19 (Homo sapiens, UniProt P33261); assay: Inhibition of […] (unknown origin) by fluorescence-based assay; format: ADME
Chain of Cytochrome P450 2C19 (P33261 whole entry): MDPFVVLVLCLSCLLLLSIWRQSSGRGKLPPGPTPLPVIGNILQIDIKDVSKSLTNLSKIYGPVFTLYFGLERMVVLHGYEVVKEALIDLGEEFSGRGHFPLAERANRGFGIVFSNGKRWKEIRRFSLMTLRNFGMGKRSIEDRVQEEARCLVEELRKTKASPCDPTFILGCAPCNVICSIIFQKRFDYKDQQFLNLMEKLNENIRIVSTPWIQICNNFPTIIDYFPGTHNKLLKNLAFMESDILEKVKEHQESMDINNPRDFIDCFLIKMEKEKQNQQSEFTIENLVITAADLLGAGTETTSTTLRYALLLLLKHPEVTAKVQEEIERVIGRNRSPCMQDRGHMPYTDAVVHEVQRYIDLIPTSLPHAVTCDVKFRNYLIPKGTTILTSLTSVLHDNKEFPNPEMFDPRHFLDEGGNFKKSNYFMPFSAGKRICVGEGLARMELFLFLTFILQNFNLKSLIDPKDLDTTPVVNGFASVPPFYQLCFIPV
Outline: (§6)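 CYP inhibition run with a fluorescent substrate by a contract laboratory under standard protocols; IC50 reported.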

[14] = as §2, with “10 mins in presence of BSA by yeast” for “10 mins by yeast”
[15] = Oral bioavailability in mouse; format: ADME, organism-based; details: in vivo
[16] = Therapeutic index, ratio of compound effect for induction of emesis in ICR mouse assessed as reduction in ketamine/xylazine-induced duration of anesthesia at 10 to 30 mg/kg, po to compound effect for memory enhancement effect in ICR mouse assessed as improvement in novel object discrimination at 1 to 3 mg/kg, po; format: toxicity, organism-based; details: in vivo
Outline: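 Male ICR mice (25–30 g) were gavaged with compound in 5% DMSO, 5% Solutol in PBS. Object recognition ran as 10 min habituation on day 1, 5 min training on day 2 and 5 min testing on day 3, scored as d2 = (b−a)/(a+b). Thirty minutes after an oral dose, ketamine 80 mg/kg plus xylazine 10 mg/kg was given IP, and anesthesia duration was timed from loss to return of the righting reflex. The index compares effective doses in the two tests.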

[17] = Aqueous kinetic solubility of the compound at pH 7 at 100 uM measured after 1 hr; format: physicochemical; details: buffer, pH 7, 1 h
[18] = Efflux ratio of permeability across basal to apical side over apical to basal side in MDCK-MDR1 cells; format: ADME, cell-based, Canis lupus familiaris; details: dog
Homo sapiens [19] = species on record: Homo sapiens; assay: Selectivity ratio of IC50 for recombinant human His6-tagged PDE4B1 UCR1 S133D mutant expressed in baculovirus infected Sf9 insect cells to IC50 for recombinant human His6-tagged PDE4D7 UCR1 S129D mutant expressed in baculovirus infected Sf9 insect cells
[20] = Stability in human hepatocytes assessed as parent compound remaining measured after 4 hrs by LC-UV/MS/MS analysis; format: ADME, cell-based, Hepatocyte; details: read-out: Stability
Outline: (§7)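 Metabolite identification run with cryopreserved hepatocytes from male Wistar rats and from humans, 0.5×10^6 cells/mL in suspension, incubated 4 h at 37 °C. Incubation medium analysed by LC-UV/MS/MS.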

[21] = Stability in rat liver microsomes assessed as parent compound remaining at 1 uM measured after 30 mins by LC-MS/MS analysis; format: ADME, Microsome; details: read-out: Stability; outline: as §5
[22] = Half life in po dosed mouse plasma; format: ADME, organism-based; details: in vivo
[23] = Ratio of AUC in po dosed mouse brain to plasma; format: ADME, organism-based
Outline: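 Mice were dosed orally in 5% DMSO, 5% Solutol, 90% PBS. Drug exposure was measured in plasma and brain, and the ratio was taken from brain AUC over plasma AUC.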

Mus musculus [24] = assay: Induction of emesis in ICR mouse assessed as reduction in ketamine/xylazine-induced duration of anesthesia at 10 to 30 mg/kg, po pretreated for 30 mins followed by ketamine/xylazine addition; format: organism-based; details: in vivo; outline: as §1
[25] = Protein binding in dog plasma; format: ADME, cell-free, Canis lupus familiaris; details: read-out: PPB
[26] = Permeability across apical to basal side in MDCK-MDR1 cells; format: ADME, cell-based, Canis lupus familiaris; details: dog; outline: as §4
Cytochrome P450 2D6 = Cytochrome P450 2D6 (Homo sapiens, UniProt P10635); assay: Inhibition of CYP2D6 (unknown origin) by fluorescence-based assay; format: ADME; outline: as §6
Chain of Cytochrome P450 2D6 (P10635 whole entry): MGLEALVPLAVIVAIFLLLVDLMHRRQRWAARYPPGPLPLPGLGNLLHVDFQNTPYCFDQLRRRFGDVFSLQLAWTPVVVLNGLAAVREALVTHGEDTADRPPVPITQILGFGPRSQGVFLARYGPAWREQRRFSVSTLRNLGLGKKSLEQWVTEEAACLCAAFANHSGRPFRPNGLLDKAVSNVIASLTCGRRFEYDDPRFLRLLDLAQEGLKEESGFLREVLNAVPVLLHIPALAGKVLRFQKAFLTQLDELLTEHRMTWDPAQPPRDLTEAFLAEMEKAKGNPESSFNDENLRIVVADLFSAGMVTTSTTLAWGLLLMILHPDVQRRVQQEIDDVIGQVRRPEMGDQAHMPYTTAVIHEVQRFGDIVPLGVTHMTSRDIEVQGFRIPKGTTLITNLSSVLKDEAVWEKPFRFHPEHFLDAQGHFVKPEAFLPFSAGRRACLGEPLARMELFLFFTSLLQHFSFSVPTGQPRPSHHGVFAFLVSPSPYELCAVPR

[27] = Protein binding in human plasma; format: ADME, cell-free
Cytochrome P450 3A4 = Cytochrome P450 3A4 (Homo sapiens, UniProt P08684); assay: Inhibition of CYP3A4 (unknown origin) by fluorescence-based assay; format: ADME; outline: as §6
Chain of Cytochrome P450 3A4 (P08684 whole entry): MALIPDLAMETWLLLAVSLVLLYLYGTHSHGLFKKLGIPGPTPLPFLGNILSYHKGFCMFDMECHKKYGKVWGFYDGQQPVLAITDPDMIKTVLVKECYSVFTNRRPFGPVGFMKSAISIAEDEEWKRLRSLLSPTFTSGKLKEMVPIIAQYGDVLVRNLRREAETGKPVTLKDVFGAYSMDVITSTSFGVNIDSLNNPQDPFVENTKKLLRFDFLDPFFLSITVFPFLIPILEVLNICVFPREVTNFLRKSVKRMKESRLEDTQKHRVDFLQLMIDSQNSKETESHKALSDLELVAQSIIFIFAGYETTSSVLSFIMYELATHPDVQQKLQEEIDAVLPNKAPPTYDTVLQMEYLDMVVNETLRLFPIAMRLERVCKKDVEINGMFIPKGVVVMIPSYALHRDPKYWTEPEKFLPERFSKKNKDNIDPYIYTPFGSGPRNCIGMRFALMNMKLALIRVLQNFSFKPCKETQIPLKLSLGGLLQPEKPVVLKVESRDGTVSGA

Cytochrome P450 2C9 = Cytochrome P450 2C9 (Homo sapiens, UniProt P11712); assay: Inhibition of CYP2C9 (unknown origin) by fluorescence-based assay; format: ADME; outline: as §6
Chain of Cytochrome P450 2C9 (P11712 whole entry): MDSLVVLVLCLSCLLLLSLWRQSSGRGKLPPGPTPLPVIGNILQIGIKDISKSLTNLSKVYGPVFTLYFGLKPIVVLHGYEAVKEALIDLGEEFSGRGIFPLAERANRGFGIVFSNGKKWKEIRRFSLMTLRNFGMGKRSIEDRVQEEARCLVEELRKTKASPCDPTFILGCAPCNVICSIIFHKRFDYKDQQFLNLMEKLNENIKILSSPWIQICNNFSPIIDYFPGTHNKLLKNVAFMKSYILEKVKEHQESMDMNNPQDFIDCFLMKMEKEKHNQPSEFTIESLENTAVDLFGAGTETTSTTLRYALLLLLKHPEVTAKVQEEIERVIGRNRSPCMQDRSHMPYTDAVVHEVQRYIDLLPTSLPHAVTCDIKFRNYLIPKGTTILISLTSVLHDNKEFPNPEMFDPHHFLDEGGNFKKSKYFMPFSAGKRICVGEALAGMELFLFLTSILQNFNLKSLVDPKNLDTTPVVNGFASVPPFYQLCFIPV

[28] = Solubility of the compound in FaSSIF; format: physicochemical; details: simulated gi fluid
Outline: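 Kinetic solubility measured in fasted state simulated intestinal fluid (FaSSIF), run by a contract lab using standard protocols.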

[29] = Stability in human liver microsomes assessed as parent compound remaining at 1 uM measured after 30 mins by LC-MS/MS analysis; format: ADME, Microsome; details: read-out: Stability; outline: as §5
[30] = Stability in Wistar rat hepatocytes assessed as parent compound remaining measured after 4 hrs by LC-UV/MS/MS analysis; format: ADME, cell-based, Hepatocyte; details: read-out: Stability; outline: as §7
Homo sapiens [31] = species on record: Homo sapiens; assay: Selectivity ratio of IC50 for recombinant human wild-type His6-tagged PDE4D7 UCR1 domain (S129 residues) expressed in baculovirus infected Sf9 insect cells to IC50 for recombinant human His6-tagged PDE4D7 UCR1 S129D mutant expressed in baculovirus infected Sf9 insect cells
Mus musculus [32] = assay: Memory enhancement effect in ICR mouse assessed as improvement in novel object discrimination at 3 to 30 mg/kg, po administered via gavage measured for 5 mins by open field test; format: functional, organism-based; outline: as §3
[33] = as §2, with “assay relative to control” for “assay”
[34] = Aqueous kinetic solubility of the compound in pH 7.4 PBS buffer at 100 uM measured after 1 hr; format: physicochemical; details: pH 7.4, 1 h

## COc1ccc(C2CNC(=O)C2)cc1OC1CCCC1 (centres undefined) [ROLIPRAM]
Mus musculus [1]
  Activity: Toxic
Mus musculus [2]
  Activity: Active

## CN(C)C(=O)Cc1ccc(Nc2cc(-c3cccc(Cl)c3)nc3c2CCC3)cc1
[3]
  IC50: 51 nM
[4]
  IC50: 914 nM
[5]
  IC50: 356 nM

## CCc1cc(Oc2ccc(CCO)cc2)nc(-c2cccc(Cl)c2)n1
[3]
  IC50: 1.8 nM
[4]
  IC50: 251 nM
[5]
  IC50: 58 nM

## CCc1cc(Cc2ccc(CC(N)=O)cc2)nc(-c2cccc(Cl)c2)n1
[6]
  fraction unbound: 0.002 to 0.005
Mus musculus [7]
  Activity: Active
[3]
  IC50: 1.7 nM
[8]
  permeability: 22 ×10⁻⁶ cm/s
[9]
  remaining at 0.5 h, 1 µM: 54 to 90%
[10]
  t1/2: 26.4 min
[11]
  remaining at 0.5 h, 1 µM: 54 to 90%
[12]
  fraction unbound: 0.002 to 0.005
[13]
  remaining at 0.5 h, 1 µM: 54 to 90%
[4]
  IC50: 313 nM
Cytochrome P450 2C19
  IC50: 29000 nM
[14]
  inhibition: Active
[15]
  bioavailability: 53%
[16]
  selectivity ratio: 10
[17]
  Kinetic_solubility: < 1.6 µM
[18]
  Ratio: 0.9
Homo sapiens [19]
  Ratio IC50: 132
[20]
  remaining at 4 h: 93.2%
[21]
  remaining at 0.5 h, 1 µM: 54 to 90%
[22]
  t1/2: 27.6 min
[23]
  Ratio AUC: 2.7
Mus musculus [24]
  Activity: Toxic
[5]
  IC50: 225 nM
[25]
  fraction unbound: 0.002 to 0.005
[26]
  permeability: 24.1 ×10⁻⁶ cm/s
Cytochrome P450 2D6
  IC50: > 100000 nM
[27]; read-out: PPB
  fraction unbound: 0.002 to 0.005
Cytochrome P450 3A4
  IC50: 5900 nM
Cytochrome P450 2C9
  IC50: > 100000 nM
[28]
  solubility: 100 µM (≈ 36.6 µg/mL)
[29]
  remaining at 0.5 h, 1 µM: 54 to 90%
[30]
  remaining at 4 h: 66.8%
Homo sapiens [31]
  Ratio IC50: 184

## CCc1nc(Nc2ccc(C(N)=O)cc2)nc(-c2cccc(Cl)c2)n1
[3]
  IC50: 22 nM
[4]
  IC50: 252 nM
Homo sapiens [19]
  Ratio IC50: 2
[5]
  IC50: 44 nM
Homo sapiens [31]
  Ratio IC50: 11

## O=C(O)Cc1ccc(Nc2cc(-c3cccc(Cl)c3)nc3c2CCC3)cc1
[3]
  IC50: 1160 nM
Homo sapiens [19]
  Ratio IC50: 1
[5]
  IC50: 1640 nM

## CCc1nc(Nc2ccc(C(=O)O)cc2)nc(-c2cccc(Cl)c2)n1
[3]
  IC50: 213 nM
[4]
  IC50: 482 nM
Homo sapiens [19]
  Ratio IC50: 1
[5]
  IC50: 241 nM
Homo sapiens [31]
  Ratio IC50: 2

## CNC(=O)Cc1ccc(Nc2cc(-c3cccc(Cl)c3)nc3c2CCC3)cc1
[3]
  IC50: 133 nM
[4]
  IC50: 1990 nM
[5]
  IC50: 98 nM

## CN(c1ccc(CC(N)=O)cc1)c1cc(-c2cccc(Cl)c2)nc2c1CCC2
[3]
  IC50: 733 nM
[5]
  IC50: 3290 nM

## NC(=O)CCc1ccc(Nc2cc(-c3cccc(Cl)c3)nc3c2CCC3)cc1
[3]
  IC50: 35 nM
[4]
  IC50: 1280 nM
[5]
  IC50: 166 nM

## CCc1cc(Nc2ccc(CCO)cc2)nc(-c2cccc(Cl)c2)n1
[3]
  IC50: 1.1 nM
[4]
  IC50: 149 nM
[5]
  IC50: 57 nM

## NC(=O)Cc1ccc(S(=O)(=O)c2cc(-c3cccc(Cl)c3)nc3c2CCC3)cc1
[3]
  IC50: 475 nM
[5]
  IC50: 3830 nM

## CCc1cc(Cc2ccc(CC(=O)NCCO)cc2)nc(-c2cccc(Cl)c2)n1
[6]
  fraction unbound: 0.002 to 0.004
[3]
  IC50: 0.8 nM
[9]
  remaining at 0.5 h, 1 µM: 36%
[12]
  fraction unbound: 0.002 to 0.004
[4]
  IC50: 885 nM
Mus musculus [32]
  Activity: Active
[33]
  Imax: 88%
[5]
  IC50: 128 nM
[25]
  fraction unbound: 0.002 to 0.004
[27]
  PPB: 99.6 to 99.8%
Cytochrome P450 3A4
  IC50: 3100 nM
[34]
  Kinetic_solubility: 29 µM
